These results are taken from ChEMBL document CHEMBL1124899 (J Med Chem, 1990).

SMILES strings stand for the structures.

The IC50 is the concentration needed to halve the response being measured. Low values mean greater potency, high ones weaker potency.

Holding throughout (format): cell membranes, Membrane
In test [1] the target is D(1A) dopamine receptor (Rattus norvegicus, UniProt P18901). Put plainly: Compound was evaluated for the inhibition of [3H]-SCH- 23390 binding to Dopamine receptor D1 of rat striatal membranes. In a few lines:
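Rat striatum homogenized in Tris-HCl pH 7.4, pellet washed twice at 20,000g and resuspended at 3.5 mg wet weight/mL in 50 mM Tris-HCl with 120 mM NaCl, 5 mM KCl, 2 mM CaCl2, 1 mM MgCl2. Triplicates, three separate days. IC50 by log-probit analysis.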

Test [2] concerns the target T1, D(2) dopamine receptor (Rattus norvegicus, UniProt P61169). The test can be described thus: Compound was evaluated for the inhibition of [3H]spiperone binding to dopamine receptor D2 of rat striatal membranes. The essentials: (§1)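 Rat striatal membranes were washed twice at 20,000g and suspended at 3.5 mg wet weight/mL in 50 mM Tris-HCl pH 7.4 with 120 mM NaCl, 5 mM KCl, 2 mM CaCl2, 1 mM MgCl2. Displacement of 0.1 nM [3H]spiperone (final) by 6-7 concentrations of test drug. Nonspecific binding defined with 1 μM (+)-butaclamol. Triplicates, repeated on three days. IC50 from log-probit plot.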

The target in test [3] is T1, D(2) dopamine receptor. The test can be described thus: Compound was evaluated for the inhibition of [3H]spiperone binding to Dopamine receptor D2 of rat striatal membranes. In a few lines: as §1

Chain of D(1A) dopamine receptor (P18901 whole entry): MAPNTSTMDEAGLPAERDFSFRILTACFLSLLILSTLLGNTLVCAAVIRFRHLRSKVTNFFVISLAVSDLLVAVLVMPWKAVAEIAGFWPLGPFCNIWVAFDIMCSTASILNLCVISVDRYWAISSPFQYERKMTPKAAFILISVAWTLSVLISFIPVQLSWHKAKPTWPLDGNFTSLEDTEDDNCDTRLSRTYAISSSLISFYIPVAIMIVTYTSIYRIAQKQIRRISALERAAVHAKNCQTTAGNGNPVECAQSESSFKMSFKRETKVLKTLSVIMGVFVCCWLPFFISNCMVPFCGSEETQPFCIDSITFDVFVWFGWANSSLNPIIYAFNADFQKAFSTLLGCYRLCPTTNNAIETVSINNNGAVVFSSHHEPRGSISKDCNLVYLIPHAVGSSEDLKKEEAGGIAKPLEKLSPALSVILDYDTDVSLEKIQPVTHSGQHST
T1 sequence (P61169 whole entry): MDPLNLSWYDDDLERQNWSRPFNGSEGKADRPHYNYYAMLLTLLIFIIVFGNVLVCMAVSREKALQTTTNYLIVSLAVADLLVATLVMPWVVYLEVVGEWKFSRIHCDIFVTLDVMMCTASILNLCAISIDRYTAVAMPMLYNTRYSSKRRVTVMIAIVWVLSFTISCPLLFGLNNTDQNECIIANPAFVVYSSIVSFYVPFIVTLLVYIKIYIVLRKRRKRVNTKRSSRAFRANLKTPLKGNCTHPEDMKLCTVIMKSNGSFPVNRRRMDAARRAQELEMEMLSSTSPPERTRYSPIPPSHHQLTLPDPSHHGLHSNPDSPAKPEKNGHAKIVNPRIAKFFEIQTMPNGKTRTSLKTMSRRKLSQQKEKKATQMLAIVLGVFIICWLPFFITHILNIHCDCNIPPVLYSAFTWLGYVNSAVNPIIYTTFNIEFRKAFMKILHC

`CCCN(CC)CCc1ccc(F)c(O)c1`: the IC50 in test [1] was 11.1 µM; in test [2], 1.97 µM.

In the case of `CCCN(CCc1ccccc1)CCc1ccc(F)c(O)c1`, the IC50 worked out at 10.9 µM in test [1] and 0.25 µM in test [2].

Consider `CCCN(CCC)CCc1ccc(F)c(O)c1`, for which the IC50 came to 11.4 µM in test [1] and 0.95 µM in test [2].

Take `CCCN(CCc1ccccc1)CCc1ccc(O)c(F)c1`: the IC50 in test [1] stood at 38 µM; in test [2], 0.58 µM.

Consider `NCCc1ccc(F)c(O)c1`, for which the IC50 worked out at 6.15 µM in test [1] and 4.64 µM in test [3].

Compound `CCN(CCc1ccccc1)CCc1ccc(F)c(O)c1` displayed an IC50 in test [1] of 8 µM. That is a single-digit micromolar value.
